Bioassay records as filed in PubChem BioAssay.
CaV13 ICDI inh: Primary screen for inhibitors of IQ motif and Ca2+-dependent inactivation inhibitor domain binding in CACNA1D, Förster resonance energy transfer in living cells, … | HEK cells, CFP/YFP FRET ICDI-IQ, plate reader, 10 min; percent FRET-ratio fall versus neutral wells | inhibition, % at 12.3 µM | hit rate 0.098% among 340,000 | AID 743397;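 active means mean replicate inhibition of at least 30% and at least 1% of replicates passing that level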;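 further: 0% = median of the neutral control wells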
T cell modulator: modulators of CD8 T cell-vesicle binding, primary screen, mouse 2C CD8+ T cells, flow cytometry; 2C CD8+ T cell-vesicle binding; stronger effect = lower value; response (vesicle binding), % at 7 µM; hit rate 0.068% among 330,000; AID 2052, 2009;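 active means response, share of CD8 T cells binding vesicles, and their 90th percentile fluorescence all below set limits, cut at about 80% in these data, passing the limit was not always enough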;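 further: values below 100% mean blocked vesicle binding to the CD8+ T cells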
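material = purified 2C TCR transgenic mouse naive CD8+ T cells | controls = Unloaded micro-vesicles (low), QL9 vesicles with 0.7% DMSO (high) | detection = cytometric PE anti-B7-1 and Alexa647 anti-CD8 signals after 1% paraformaldehyde fixation | incubation = binding step 1.5 h, 37 °C, antibody labelling 20 min, ice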
proCasp7 act: procaspase-7 activators, primary screen, counter-screen for procaspase-3 activator project, biochemical, absorbance, HTS, human; AID 463210, 2010; activation, % at 8.5 µM; recombinant procaspase-7, Ac-DEVD-pNA absorbance 405 nm; D23A/D198A/D206A triple mutant, cannot self-cleave; scale: DMSO 0, 5 µM enzyme 100; hit rate 0.093% among 330,000;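 active means percent activation above the screen-wide mean plus 3 SD, cut at about 25% in these data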
Target sequence (P55210 whole entry D23A/D198A/D206A): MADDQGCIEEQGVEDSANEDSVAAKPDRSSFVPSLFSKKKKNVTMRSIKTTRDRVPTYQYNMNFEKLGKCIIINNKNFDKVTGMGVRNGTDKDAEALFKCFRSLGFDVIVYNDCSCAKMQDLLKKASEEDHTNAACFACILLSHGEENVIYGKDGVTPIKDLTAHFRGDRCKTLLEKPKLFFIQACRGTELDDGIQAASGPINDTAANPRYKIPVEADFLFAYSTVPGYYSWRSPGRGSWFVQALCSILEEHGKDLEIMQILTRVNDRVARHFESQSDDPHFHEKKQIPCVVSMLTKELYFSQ
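Assay system: Uncleavable procaspase-7 mutant enzyme | Input: 2 µM procaspase-7 mutant as dispensed | Timing: 1 h compound preincubation, 2 h substrate cleavage, 25 °C | Repeats: One well per compound | Control set: DMSO wells as 0%, DMSO with 5 µM added PC-7 as 100% | Technique: Epi-absorbance of released pNA at 405 nm, two timepoints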
aDG glyco up: activators of alpha-DG glycosylation, primary screen, uHTS, Pro5-aDG cells, AlphaScreen; AID 624168, 2012; activation, % at 10 µM; hit rate 0.22% among 360,000; alpha-DG glycosylation AlphaScreen (IIH6); 0% Pro5, 100% B10-LARGE cell signal;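 active means activation of at least 8% versus controls, or a plate z-score of at least 8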;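 further: Pro5 are CHO cells carrying HIG-tagged alpha-DG that lacks glycosylation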
procasp3 activ: activators of human procaspase-3 D3A mutant, primary screen, biochemical, absorbance, PC-3 D3A mutant, single concentration; hit rate 0.11% among 330,000; Caspase-3 (Homo sapiens), P42574; activation, % at 8.5 µM; recombinant procaspase-3 D3A, Ac-DEVD-pNA absorbance 405 nm;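 active means activation above the mean of all tested compounds plus 3 SD, cut at about 21% in these data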;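 further: 0% = DMSO alone and 100% = DMSO wells spiked with extra 5 µM PC-3 D3A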
Target sequence (P42574 whole entry D9A/D28A/D175A): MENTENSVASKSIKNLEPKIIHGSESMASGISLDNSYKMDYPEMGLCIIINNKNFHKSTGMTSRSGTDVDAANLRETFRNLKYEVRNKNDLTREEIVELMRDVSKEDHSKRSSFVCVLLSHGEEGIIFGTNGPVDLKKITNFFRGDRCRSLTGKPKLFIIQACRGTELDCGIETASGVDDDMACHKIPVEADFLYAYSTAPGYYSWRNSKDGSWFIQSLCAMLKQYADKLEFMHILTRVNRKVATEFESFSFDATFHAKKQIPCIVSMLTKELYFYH
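Evaluation: percent activation relative to control range; Material: Procaspase-3 D3A mutant, all three cleavage aspartates alanine; Compound: single dose, 8.5 µM nominal compound, 0.8% DMSO; Replication: one well per compound; Signal: absorbance at 405 nm, 0 and 120 min; Schedule: 1 h preincubation plus 2 h reaction at 25 °C.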
GRK2 inh: compounds blocking aptamer binding on GRK2 – biochemical, human GRK2, bead flow cytometry, HTS, primary screen; FAM-aptamer displacement from GRK2; inhibition of aptamer binding, % at 10 µM; hit rate 0.59% among 330,000;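 active means inhibition of aptamer binding above 40%, roughly 3 SD of noise, on plates passing a quality check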;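 further: median bead fluorescence of bound FAM aptamer so fluorescent compounds give negative values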
An asterisk follows results filed as active; i = inactive; . = not tested or not shown; + = active, no number. The list is not random: actives were taken first. Their share in the collection is about 1.1%.

SMILES	CaV13 ICDI inh	T cell modulator	proCasp7 act	aDG glyco up	procasp3 activ	GRK2 inh
CCN(CC)CCNC(=O)c1ccc(NC(=O)c2ccc(C(=O)c3ccccc3)cc2)cc1	-5.5	75.6*	4.8	0.4	-7.5	0.0
C#CCN1CC(COc2ccccc2)Oc2cccc(Oc3ccc(SC)c(C)c3)c2S1(=O)=O (stereo not drawn)	-8.6	.	.	.	.	.
COc1cc(OC)c2c(=O)c3c(C(=O)O)c(O)ccc3oc2c1	-4.3	.	.	.	.	.
COc1ccccc1C=C1CCc2ccccc2C1=O	-9.3	.	.	-0.3	.	.
C=CCN1C(=O)C(Cc2ccc(F)cc2)S/C1=N/N=C/c1ccco1 (stereo not drawn)	-4.7	0.0*	0.5	0.0	2.5	0.0
COC(=O)c1ccc(NC(=O)c2ccc(NC(=O)c3ccco3)cc2)cc1	.	583.0	-3.4	0.3	3.8	83.0*
CCCC(C)NC(=O)c1c2c(nc3ccccc13)CCC2 (stereo not drawn)	-4.6	352.9	-1.4	-0.1	-1.3	6.0
CCc1c(-c2cccc(F)c2)ncn1CCc1ccccc1OC	-5.0	.	.	.	.	.
O=C(N/N=C/c1ccc(OC(=O)c2ccccc2Cl)cc1)c1cc(O)cc(O)c1	.	314.8	.	0.0	.	55.0*
Cc1nc(CNC(=O)C2CCC(=O)N(CCc3ccc(Cl)cc3)C2)sc1C (stereo not drawn)	-5.7	46.9*	1.8	0.2	-8.4	1.0
COc1cc(OC)cc(C(=O)NCC(=O)OCC(=O)C(C)(C)C)c1	-2.8	158.9	-0.9	0.1	2.2	0.0
COCCNC(=S)N/N=C(\C)c1ccc(-n2ccnc2)cc1	-8.0	552.5	-3.4	3.5	-2.8	0.0
CCOC(=O)C1(CC2CCCCO2)CCN(S(=O)(=O)c2ccc(C)s2)CC1 (stereo not drawn)	5.4	13.2*	7.5	-0.2	-1.5	4.0
CC(C)CCN1C(=O)c2cccc3c(N)ccc(c23)C1=O	+	601.7	-24.1	0.5	-19.3	0.0
COCCNC(=S)N/N=C/c1ccc(-c2ccc([N+](=O)[O-])cc2)o1	+	385.0	-18.6	0.1	-9.4	3.0
COc1ccc(Cl)cc1NC(=O)c1noc(C)c1[N+](=O)[O-]	.	242.0	1.9	0.1	6.1	6.0
O=C(NCc1ccon1)c1ccc(OC2CCN(CCc3ccccc3)CC2)cc1	-4.1	239.1	-2.0	0.6	-0.9	0.0
CC1CN(S(=O)(=O)c2cccc(C(=O)OCc3cc(=O)oc4cc(O)ccc34)c2)CC(C)O1 (stereo not drawn)	-4.1	300.7	-3.8	0.2	3.5	0.0
Cc1cccn2c(=O)c3cc(C(=O)NCc4ccco4)c(=N)n(CCc4ccccc4)c3nc12	38.9*	0.0	-13.1	0.8	-17.6	0.0
O=C(NCc1ccccc1)[C@@H]1CCCN1C(=O)[C@H]1CCCN1C(=O)c1c(F)cccc1F	-5.4	.	.	.	.	.
c1ccc(COc2ccc(OCCN3CCCCC3)cc2)cc1	-5.1	81.0*	8.2	0.4	0.8	0.0
O=c1[nH]c(=O)c2nc(-c3ccc(Cl)cc3)cnc2[nH]1	99.9*	267.4	14.2	-0.1	13.2	2.0
COc1ccc(C(=O)[C@H]2[C@H]3C(=O)N(c4ccc(OC(C)=O)cc4)C(=O)[C@H]3C3C=CC=NN32)cc1 (stereo partly drawn)	-5.6	150.7	-5.4	-0.1	2.4	0.0
Nc1nc(SCC(=O)N2N=C3/C(=C/c4ccco4)CCCC3C2c2ccco2)n[nH]1 (stereo not drawn)	.	203.2	4.3	-0.2	2.8	0.0
Cc1cc(Cl)c(OCCCN2CCCCC2)c(Br)c1	-3.1	72.5*	0.7	0.3	10.2	0.0
SMILES	CaV13 ICDI inh	T cell modulator	proCasp7 act	aDG glyco up	procasp3 activ	GRK2 inh
COC(=O)Cc1nnc(Nc2cccc(C)c2)c2ccccc12	0.9	312.0	5.8	-0.1	9.5	3.0
COc1ccc(S(=O)(=O)Nc2cc(SCC(=O)O)c(O)c3ccccc23)cc1	-10.1	137.8	-40.9	5.0*	-17.9	1.0
COCCn1c(C)cc(C(=O)CN2CCCCC2)c1C	-6.0	235.3	5.7	0.1	-3.5	1.0
O=C(C(=O)N1CCN(C(=O)c2cccs2)CC1)c1cccc(C(F)(F)F)c1	-8.4	.	.	.	.	.
COc1ccc(OC)c(C(=O)c2coc3ccc(O)c(CN(C)C)c23)c1	-5.9	257.9	0.4	0.1	6.1	0.0
CCOC(=O)C1CCCCN1Cc1cccc(F)c1 (stereo not drawn)	-9.0	i	1.6	0.2	5.7	2.0
Fc1ccccc1-c1ccc(/C=N/Nc2nc3ccccc3[nH]2)o1	54.2*	502.2	-16.5	-0.1	-1.5	1.0
CC1(NC(=O)CC[N+](C)(C)CCO)CS(=O)(=O)CC1S(=O)(=O)[O-] (stereo not drawn)	-5.2	i	2.8	.	-12.1	47.0*
CN(C)Cc1c(O)ccc2occ(C(=O)c3ccccc3)c12	-3.4	830.2	-15.2	0.7	-4.0	6.0
Cc1ccc2c(c1)N(C(=O)CCC(=O)NCCCN1CCOCC1)CC(C)O2 (stereo not drawn)	47.5*	i	-0.9	0.0	1.8	1.0
CC1CN(C(=O)CCC(=O)NCCc2ccccc2)c2ccccc2O1 (stereo not drawn)	-6.1	474.7	0.7	-0.1	10.4	2.0
COc1ccc(-c2noc(Cn3cc(S(=O)(=O)N4CCCC4)ccc3=O)n2)cc1	-6.6	199.8	1.2	0.3	4.2	1.0
CCCCC[n+]1ccn(C2=C([O-])c3ccccc3C(=O)/C2=N\S(=O)(=O)c2ccc(Cl)cc2)c1	-2.2	556.1	1.0	4.9*	5.8	0.0
COc1ccccc1N(Cc1ccccc1)S(=O)(=O)c1cccc(C(=O)NC2CC(C)(C)NC(C)(C)C2)c1	-5.1	338.3	1.3	9.1*	9.2	0.0
O=C(CSc1nnnn1C1CC2CCC1C2)Nc1ccnc2ccccc12 (stereo not drawn)	-5.1	154.4	5.4	7.4*	-5.1	9.0
COc1ccccc1N(Cc1ccccc1)S(=O)(=O)c1cccc(C(=O)O)c1	-4.6	308.7	-1.3	0.0	-2.9	0.0
COc1ccc(NC(=O)CN(C)C(=O)c2cc(-c3ccco3)nc3ccccc23)cc1	-6.0	217.1	-8.8	-0.1	5.1	76.0*
O=C(c1ccccc1NS(=O)(=O)c1cccc([N+](=O)[O-])c1)N1CCOCC1	-7.5	296.9	7.4	-0.1	26.2*	0.0
